# Measurements collected from several papers.
# Protocols differ between the studies behind these lines.
# Target: Serine/threonine-protein kinase ICK (CILK1, Homo sapiens, UniProt Q9UPZ9)
# Residues used in one study (Q9UPZ9 1-632): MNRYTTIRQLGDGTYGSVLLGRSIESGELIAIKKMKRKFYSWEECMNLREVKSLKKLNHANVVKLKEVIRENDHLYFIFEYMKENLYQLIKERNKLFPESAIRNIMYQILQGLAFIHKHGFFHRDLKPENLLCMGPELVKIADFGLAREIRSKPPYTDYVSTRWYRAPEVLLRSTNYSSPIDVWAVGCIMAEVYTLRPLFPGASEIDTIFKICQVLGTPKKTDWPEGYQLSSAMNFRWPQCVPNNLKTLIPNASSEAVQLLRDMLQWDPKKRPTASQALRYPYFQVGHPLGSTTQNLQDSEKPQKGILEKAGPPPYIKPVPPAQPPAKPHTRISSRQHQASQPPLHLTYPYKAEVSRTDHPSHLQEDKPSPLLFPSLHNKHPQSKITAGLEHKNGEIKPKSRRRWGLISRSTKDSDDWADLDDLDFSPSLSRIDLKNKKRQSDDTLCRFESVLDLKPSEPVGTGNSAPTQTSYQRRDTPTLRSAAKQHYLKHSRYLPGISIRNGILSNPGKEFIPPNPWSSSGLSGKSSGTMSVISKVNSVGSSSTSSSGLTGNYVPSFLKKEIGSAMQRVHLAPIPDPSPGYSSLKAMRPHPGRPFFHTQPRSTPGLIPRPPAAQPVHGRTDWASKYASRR
Compound,test,conditions,endpoint,result
Cc1sc(C(=O)NC2COC2)cc1-n1cc(NC(=O)Nc2c(F)cccc2Cl)cn1,"enzyme activity, inhibitor",10 µM,remaining activity,100%
CC(C)(O)[C@H]1CC[C@H](Nc2ccc3ncc(-c4cccc(C(F)(F)F)c4)n3n2)CC1,"enzyme activity, inhibitor",1 µM,remaining activity,86%
Cc1ccc(C(=O)NCc2ccsc2)cc1C#Cc1cn(C(C)C)c2ncnc(N)c12,"enzyme activity, inhibitor",1 µM,activity vs control,103%
Cc1ccc(C(=O)Nc2ccc(CN3CCN(C)CC3)c(C(F)(F)F)c2)cc1C#Cc1cnc2cccnn12,enzyme activity,23.5 nM,remaining activity,96%
CN1CC(Oc2cnc(C#N)cc2-c2ccn3nc(NC(=O)C4CC4)cc3c2)C1,"enzyme activity, inhibitor",1 µM,inhibition,-20%
CO[C@@H](C)c1c(Nc2ccc([C@H](N(C)C(=O)C3CCS(=O)(=O)CC3)C(F)(F)F)cc2)cnc2cc(Cl)nn12,"cell-free assay, competition with immobilised ligand",1 µM,remaining binding,70%
Nc1ncnc2occ(-c3ccc(NC(=O)Nc4cc(C(F)(F)F)ccc4F)cc3)c12,cell-free assay,20 µM,remaining signal,12%
O=C1NC(c2ccccn2)Sc2ccccc21 (stereo not drawn),"cell-free assay, competition with immobilised ligand",1 µM,remaining binding,86%
O=C(Nc1cnn(-c2csc(C(=O)NC3COC3)c2)c1)Nc1c(F)cccc1Cl,"enzyme activity, inhibitor",5 µM,remaining activity,96.6%
